These results are taken from ChEMBL document CHEMBL2406953, “Bioactive constituents of Indigofera spicata” (J Nat Prod, 2013).

Activity calls are given as the source filed them.

A short description of data set [1]: Selectivity ratio of IC50 for human CCD-112CoN cells to IC50 for human HT29 cells. The class given is ADME, cell-based, HT-29. The settings on record: CCD-112CoN cells versus HT29 cells, read-out: Ratio IC50. In short, it runs like this:
(§1)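 Normal colon CCD-112CoN cells tested by SRB assay alongside HT-29; IC50 (50% growth inhibition) as mean ± SD of triplicate; paclitaxel positive control; fold selectivity = IC50 in CCD-112CoN divided by IC50 in HT-29.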

In data set [2] the test system is HT-29. Kind of data set: Cytotoxicity against human HT-29 cells after 72 hrs by SRB assay. The class given is functional, cell-based. The following applies: HT-29, 72 h. In short, it runs like this: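 HT-29 colon cancer cells, sulforhodamine B assay, 72 h; paclitaxel positive control; IC50 defined as concentration inhibiting 50% cell growth, mean ± SD from a triplicate.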
For orientation: Sulforhodamine B stains cellular protein and so reports cell mass.

Data set [3] is described as follows: Cytotoxicity against human CCD-112CoN cells by SRB assay. The class given is cell-based. The procedure, abridged: as §1
For data set [4], the species on record is Mus musculus. Kind of data set: Induction of quinone reductase in mouse Hepa1c1c7 cells. The class given is cell-based. The procedure, abridged:
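Phase II enzyme induction was measured in murine Hepa 1c1c7 hepatoma cells by a standard quinone reductase procedure. L-sulforaphane served as the positive control. Values are CD, the concentration that doubles quinone reductase activity, given as mean ± SD of three independent experiments.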

The nature of data set [5]: Chemopreventive index, ratio of IC50 for mouse Hepa1c1c7 cells to CD for quinone reductase in mouse Hepa1c1c7 cells.
A short description of data set [6]: Cytotoxicity against mouse Hepa-1c1c7 cells. The class given is functional, cell-based.
The subject of data set [7] is Raji. Kind of data set: Cytotoxicity against human Raji cells after 72 hrs by MTS assay. The class given is functional, cell-based. In short, it runs like this:
(§2)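 697 (DSMZ) and Raji (ATCC) cells at 200,000 cells/mL; compounds from 2 mM DMSO stock, diluted in 10% DMSO, eight three-fold dilutions giving final 10 to 0.005 µM plus 0; final DMSO 0.5%; vincristine sulfate 25 nM positive control. Quadruplicate wells, 48 and 72 h, 37°C, 5% CO2; MTS read-out; IC50 = 50% growth inhibition, mean ± SD of three independent experiments.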

The subject of data set [8] is Raji. Kind of data set: Cytotoxicity against human Raji cells after 48 hrs by MTS assay. The class given is functional, cell-based. In short, it runs like this:
as §2
Background: Tetrazolium assays rely on reduction of a dye to a coloured formazan, in cell work by metabolically active cells.

Data set [9] has as its system 697. Kind of data set: Cytotoxicity against human 697 cells after 48 hrs by MTS assay. The class given is functional, cell-based. The settings on record: Homo sapiens, 697, 48 h. In short, it runs like this:
as §2

Data set [10] relates to 697. Kind of data set: Cytotoxicity against human 697 cells after 72 hrs by MTS assay. The class given is functional, cell-based. The following applies: Homo sapiens, 697, 72 h. In short, it runs like this: as §2
Data set [11] relates to 697. Kind of data set: Cytostatic activity against human 697 cells assessed as reduction in cell viability at 0.014 to 10 uM after 48 to 72 hrs by MTS assay. The class given is functional, cell-based. In short, it runs like this: (§3)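 697 cells at 200,000 cells/mL treated at final 10, 1.11, 0.123, 0.014, 0 µM (from 2 mM stock, 10% DMSO dilutions, final DMSO 0.5%) for 48 and 72 h; vincristine 25 and 5 nM positive control. Same dilutions run in parallel by MTS and by propidium iodide: cells pelleted, resuspended in PI/PBS, 15 min dark at room temperature, flow cytometry; three independent experiments.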

Data set [12] has as its system 697. Kind of data set: Induction of cell death in human 697 cells at 10 uM after 48 to 72 hrs using propidium iodide staining by flow cytometry. The class given is functional. In short, it runs like this: as §3
For orientation: A flow cytometer gives signals particle by particle.

Data set [13] deals with Mus musculus. Kind of data set: Toxicity in immunodeficient NCr nu/nu mouse at 0.5 to 2 mg/kg, ip qd. The class given is organism-based. Set-up: dose 0.5-2 mg/kg, route intraperitoneal. The following applies: in vivo.
A further data set deals with MDA-MB-435. Kind of data set: Antitumor activity against human MDA-MB-435 cells in hollow fiber implanted in immunodeficient NCr nu/nu mouse assessed as reduction in cell growth at 2 mg/kg, ip qd. The class given is functional. Set-up: scale not given: the % may be the effect or the level left. The following applies: route intraperitoneal.
The subject of data set [14] is HT-29. Kind of data set: Antitumor activity against human HT-29 cells in hollow fiber implanted in immunodeficient NCr nu/nu mouse assessed as reduction in cell growth at 0.5 to 2 mg/kg, ip qd.
For data set [15], the system named is Mus musculus. Kind of data set: Toxicity in immunodeficient NCr nu/nu mouse at 5 to 30 mg/kg, ip qd. The class given is organism-based. The arrangement: dose 5-30 mg/kg, route intraperitoneal. The following applies: in vivo. The procedure, abridged:
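Female NCr nu/nu mice with ip and sc hollow fibers (HT-29, MCF-7, MDA-MB-435 cells) given compound in 30% cyclodextrin ip once daily at 5, 10, 15, 30 mg/kg; bortezomib 1 mg/kg ip daily in 30% cyclodextrin as positive control; lethality monitored after each injection.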

For the molecule `CC(=O)O[C@H]1C(=O)[C@@]2(C)[C@H]([C@H](OC(=O)c3ccccc3)[C@]3(O)C[C@H](OC(=O)[C@H](O)[C@@H](NC(=O)c4ccccc4)c4ccccc4)C(C)=C1C3(C)C)[C@]1(OC(C)=O)CO[C@@H]1C[C@@H]2O` [PACLITAXEL], the selectivity ratio in data set [1] was found to be 38300. Moreover, the values for the IC50 (in the data set with HT-29 [2]; in data set [3]) were 0.0006 µM and 23 µM, respectively.
For the molecule `CC1(C)O[C@@H]2Oc3ccc(C(=O)/C=C/c4ccccc4)c(O)c3[C@@H]2[C@H]1O` [(+)-TEPHROSONE], in the data set listed under Mus musculus [4], the CD came out at 3.8 µM. Further, the Ratio in data set [5] was 9.9. In addition, the IC50 (as a rule, the concentration needed to halve the response being measured) in data set [6] was 37.6 µM.
For `C[S@+]([O-])CCCCN=C=S` [L-SULFORAPHANE], in that order: 0.5 µM, 23.9 and 12.1 µM.
For `COc1ccc2c(c1/C=C/C(C)(C)O)O[C@H](c1ccccc1)CC2=O`, in that order: 4.2 µM, 11.3 and 47.4 µM.
For `COc1cc2c(c3c1C(=O)C[C@@H](c1ccccc1)O3)[C@H]1[C@@H](O2)OC(C)(C)[C@@H]1OC(C)=O` (stereo in doubt; 2) [listing 1 of 2 here], the Ratio in [5] is 376.7. Moreover, the IC50 in data set [6] came to 63.9 µM.
For the molecule `COc1cc2c(cc1OC)[C@]1(O)C(=O)c3ccc4c(c3O[C@@H]1CO2)C=CC(C)(C)O4` [TEPHROSIN], the IC50 is over 10 µM in the data set with Raji [7]; over 10 µM in the data set with Raji [8]; over 10 µM in the data set with HT-29 [2]; 5.4 µM in the data set on 697 [9]; 9 µM in the data set with 697 [10]; 13.9 µM in data set [6]. Moreover, in the data set filed under Mus musculus [4], the CD is 0.4 µM. In data set [5], the Ratio was 35.3. In the data set on 697 [11], the outcome was Active. Moreover, the Activity with 697 [12] was determined as 24%.
`COc1ccc2c(c1C1=COC(C)(C)C1=O)O[C@H](c1ccccc1)CC2=O` [(2S)-2,3-DIHYDROTEPHROGLABRIN] had a CD in the data set listed under Mus musculus [4] of 6.4 µM. Further, in data set [5], the Ratio stood at 3.6. In data set [6], this molecule gave an IC50 of 23.1 µM.
Turning to `COc1cc2c(c(O)c1C(=O)/C=C/c1ccccc1)[C@H]1[C@@H](O2)OC(C)(C)[C@@H]1OC(C)=O` [TEPHROPURPURIN], the CD in the data set filed under Mus musculus [4] stood at 0.8 µM. In addition, the Ratio in [5] is on record as 23.9. In addition, the IC50 in data set [6] stood at 18.1 µM.
Take `C=C(C)[C@H]1Cc2c(ccc3c2O[C@@H]2COc4cc(OC)c(OC)cc4[C@@H]2C3=O)O1` [ROTENONE]: the IC50 with Raji [7] is 1.1 µM; in the data set on Raji [8], 4.2 µM; in the data set on 697 [9], 0.3 µM; in the data set on 697 [10], 0.3 µM; in data set [3], over 127 µM; in data set [6] it was 0.7 µM. Also, the CD in the data set filed under Mus musculus [4] was found to be 0.8 µM. Also, the selectivity ratio in data set [1] was over 423. Further, the Ratio in [5] is 0.9.
As to `COc1ccc2c(c1/C=C/C(C)(C)OC)O[C@H](c1ccccc1)CC2=O`, the CD in the data set filed under Mus musculus [4] worked out at 8.3 µM. In addition, the Ratio in [5] is recorded as 5.9. Further, half-maximal inhibition in data set [6] (IC50) required 49 µM.
The molecule `COc1cc2c(c3c1C(=O)C[C@@H](c1ccccc1)O3)[C@H]1[C@@H](O2)OC(C)(C)[C@@H]1OC(C)=O` (stereo in doubt; 2) [listing 2 of 2 here] gave a CD in the data set listed under Mus musculus [4] of 0.2 µM.
Regarding `C=C(C)[C@H]1Cc2c(ccc3c2O[C@@H]2COc4cc(OC)c(OC)cc4[C@]2(O)C3=O)O1` [ROTENOLONE], the IC50 in the data set on Raji [7] was 2.4 µM; in the data set with Raji [8], 5.6 µM; in the data set with HT-29 [2], 0.1 µM; in the data set on 697 [9], 0.7 µM; with 697 [10] it was 0.5 µM; in data set [3], 102 µM. For the same molecule, the IC50 in data set [6] amounted to 0.2 µM. This molecule came in with a CD in the data set filed under Mus musculus [4] of 0.4 µM. In addition, the values for the Activity entry in the data set with Mus musculus [13], in the data set on MDA-MB-435 and in the data set on Mus musculus [15] were “Non-toxic”, 20% and “Toxic”, respectively. Besides, the selectivity ratio in data set [1] was 1020. Further, the result with HT-29 [14] was inactive. In data set [5], the Ratio is recorded as 0.6.
Molecule `COc1cc2c(c3c1C(=O)C[C@@H](c1ccccc1)O3)[C@H]1[C@@H](O2)OC(C)(C)[C@@H]1OC(C)=O` (stereo in doubt; 5) came in with a CD in the data set listed under Mus musculus [4] of over 10 µM.
